What is called IC50 is the midpoint of a concentration-inhibition curve.

Each structure is given as a SMILES string. A value given as a limit tells only on which side of the number the result lay.

For the first assay, the system named is U-937. Briefly: Induction of apoptosis in human U937 cells assessed as apoptotic cells at 13.06 uM after 8 hrs using annexin V/propidium iodide staining by flow cytometry (reference value: 2.42%).
Settings: not given
In kind it is functional.
With `ClC=C(c1c(-c2ccccc2)[nH]c2ccccc12)c1c(-c2ccccc2)[nH]c2ccccc12`, the Activity amounted to 41%.

For another assay, the system named is U-937. In words: Cytotoxicity against human U937 cells assessed as cell growth inhibition after 48 hrs by MTS-PMS assay. In kind it is functional, cell-based. To be noted: U-937, 48 h. Summed up: (§1)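 Cells seeded at 5 × 10^4 per 200 µl and exposed to compounds at 0–100 µM, in triplicate, for 48 h at 37 °C, 5% CO2. MTS (2.0 mg/ml) and PMS (0.92 mg/ml) were mixed 10:1 and added, followed by 3 h at 37 °C. Absorbance (formazan) was read at 490 nm. Viability is expressed as % of untreated. IC50 was obtained by graphic extrapolation.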
Turning to `C=C(c1c(-c2ccccc2)[nH]c2ccccc12)c1c(-c2ccccc2)[nH]c2ccccc12`, the IC50 was greater than 100 µM.

In the case of `C=C(c1c(-c2cccc(Cl)c2)[nH]c2ccccc12)c1c(-c2cccc(Cl)c2)[nH]c2ccccc12`, the IC50 stood at 46.9 µM.

On to `C=C(c1c(-c2ccc(Cl)cc2Cl)[nH]c2ccccc12)c1c(-c2ccc(Cl)cc2Cl)[nH]c2ccccc12`, for which the IC50 was greater than 100 µM.

Consider `C=C(c1c(-c2ccccc2OC)[nH]c2ccccc12)c1c(-c2ccccc2OC)[nH]c2ccccc12`, for which the IC50 turned out to be 71.6 µM.

In the case of `C=C(c1c(-c2ccc(OC)c(OC)c2)[nH]c2ccccc12)c1c(-c2ccc(OC)c(OC)c2)[nH]c2ccccc12`, the IC50 is greater than 100 µM.

With `C=C(c1c(-c2cccc(Br)c2)[nH]c2ccccc12)c1c(-c2cccc(Br)c2)[nH]c2ccccc12`, the IC50 is greater than 100 µM.

With `ClC=C(c1c(-c2ccccc2)[nH]c2ccccc12)c1c(-c2ccccc2)[nH]c2ccccc12`, the IC50 is 13.1 µM.

The subject of another assay is K562. In words: Cytotoxicity against human K562 cells assessed as cell growth inhibition after 48 hrs by MTS-PMS assay. In kind it is functional, cell-based. To be noted: K562, 48 h. Put shortly: as §1
On the technique in general: Formazan colour is commonly taken as a measure of viable cells.
In the case of `C=C(c1c(-c2ccccc2)[nH]c2ccccc12)c1c(-c2ccccc2)[nH]c2ccccc12`, the IC50 is greater than 100 µM.

With `C=C(c1c(-c2cccc(Cl)c2)[nH]c2ccccc12)c1c(-c2cccc(Cl)c2)[nH]c2ccccc12`, the IC50 turned out to be 40.3 µM.

On to `C=C(c1c(-c2ccc(Cl)cc2Cl)[nH]c2ccccc12)c1c(-c2ccc(Cl)cc2Cl)[nH]c2ccccc12`, for which the IC50 is greater than 100 µM.

As to `C=C(c1c(-c2ccccc2OC)[nH]c2ccccc12)c1c(-c2ccccc2OC)[nH]c2ccccc12`, the concentration for half-maximal inhibition (IC50) worked out at 92.6 µM.

For the compound `C=C(c1c(-c2ccc(OC)c(OC)c2)[nH]c2ccccc12)c1c(-c2ccc(OC)c(OC)c2)[nH]c2ccccc12`, the IC50 was greater than 100 µM.

Regarding `C=C(c1c(-c2cccc(Br)c2)[nH]c2ccccc12)c1c(-c2cccc(Br)c2)[nH]c2ccccc12`, the IC50 is greater than 100 µM.

Take `ClC=C(c1c(-c2ccccc2)[nH]c2ccccc12)c1c(-c2ccccc2)[nH]c2ccccc12`: the IC50 was 18.2 µM.

The test system of a further assay is U-937. In words: Induction of apoptosis in human U937 cells assessed as pre-necrotic cells at 13.06 uM after 8 hrs using annexin V/propidium iodide staining by flow cytometry (reference value: 0.30%).
Settings: not given
In kind it is functional. In general terms: Flow cytometry measures light scatter and fluorescence of single cells or particles in a stream.
In the case of `ClC=C(c1c(-c2ccccc2)[nH]c2ccccc12)c1c(-c2ccccc2)[nH]c2ccccc12`, the Activity is given as 1.3%.

For the next assay, the system named is U-937. Briefly: Induction of apoptosis in human U937 cells assessed as late apoptotic cells at 13.06 uM after 8 hrs using annexin V/propidium iodide staining by flow cytometry (reference value: 5.83%).
Settings: not given
In kind it is functional.
`ClC=C(c1c(-c2ccccc2)[nH]c2ccccc12)c1c(-c2ccccc2)[nH]c2ccccc12`: the Activity came to 11.68%.
